Screening results: PubChem, The Scripps Research Institute Molecular Screening Center
GSTO1 counter: blocks human GSTO1 in RBBP9 counter-screen | P78417 | recombinant GSTO1, activity-based probe fluorescence polarization | inhibition, % at 5.96 µM | 300,000 compounds, 1.1% hits | AID 1974;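 active means inhibition above the campaign mean inhibition plus 3 SD, cut at about 35% in these data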;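 further: 0% = GSTO1-1 with DMSO and 100% = wells lacking GSTO1-1 enzyme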
Target sequence (P78417 whole entry, looked up): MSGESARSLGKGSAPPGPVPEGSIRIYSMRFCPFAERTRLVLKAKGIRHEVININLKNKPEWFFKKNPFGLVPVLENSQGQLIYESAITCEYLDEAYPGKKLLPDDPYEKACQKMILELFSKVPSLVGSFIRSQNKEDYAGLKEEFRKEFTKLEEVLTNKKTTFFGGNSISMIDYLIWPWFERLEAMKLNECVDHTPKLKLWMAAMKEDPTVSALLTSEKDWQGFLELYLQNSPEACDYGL
PAD4 inh: blocks human protein arginine deiminase 4 | recombinant PAD4, RCA probe fluorescence polarization | Q9UM07 | 330,000 compounds, 0.41% hits | AID 485272 | inhibition, % at 6.36 µM;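 active means percent inhibition above a cutoff equal to the mean of all tested compounds plus 3 SD, cut at about 15% in these data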;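 further: 0% = PAD4 with RCA probe and DMSO and 100% = probe without PAD4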
TDP2 inh: TDP2 (human) inhibition, absorbance primary screen; 370,000 compounds, 0.34% hits; inhibition, % at 12.8 µM; O95551; recombinant TDP2, T5PNP hydrolysis, p-nitrophenol absorbance 415 nm; AID 720702;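 active means inhibition above the mean of all tested compounds plus 3 SD, set per campaign, cut at about 25% in these data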;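 further: 0% = DMSO with enzyme and 100% = buffer with substrate but no TDP2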
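System – recombinant human TDP2 · Quantity – TDP2 enzyme at 120 nM final · Doses – single concentration, 12.8 µM nominal, with 1% DMSO · Incubation – 2 h at 37 °C · Measured by – epi absorbance of p-nitrophenol freed from T5PNP by hydrolysis · Read-out – % inhibition relative to enzyme-containing and enzyme-free wells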
PRMT1 inh: inhibitors of human PRMT1; Q99873; recombinant PRMT1, activity-based probe fluorescence polarization; inhibition, % at 2.79 µM; 370,000 compounds, 1.3% hits; AID 652257;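 active means inhibition above about 21% made by adding two undisclosed values, limit read from the data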
Target sequence (Q99873 whole entry, looked up): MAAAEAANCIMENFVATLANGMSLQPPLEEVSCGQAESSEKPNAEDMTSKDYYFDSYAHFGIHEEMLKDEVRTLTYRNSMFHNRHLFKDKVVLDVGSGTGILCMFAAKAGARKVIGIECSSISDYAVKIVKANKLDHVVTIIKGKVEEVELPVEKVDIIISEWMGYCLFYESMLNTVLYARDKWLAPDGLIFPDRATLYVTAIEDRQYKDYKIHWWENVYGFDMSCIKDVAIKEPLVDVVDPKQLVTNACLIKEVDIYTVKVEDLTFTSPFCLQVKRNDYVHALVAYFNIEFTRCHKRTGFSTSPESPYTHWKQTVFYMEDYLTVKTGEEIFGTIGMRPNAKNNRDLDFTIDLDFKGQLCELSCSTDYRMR
Fh CTSL1 inh: cathepsin L1 inhibition, PFM18AAP counter-screen | recombinant F. hepatica cathepsin L1, Z-Leu-Arg-MCA fluorescence | inhibition, % at 5.96 µM | 300,000 compounds, 0.49% hits | AID 1906;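 active means inhibition above the mean of all tested compounds plus 3 SD, set per screening campaign, cut at about 17% in these data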;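 further: 0% = plate median of test compound wells and 100% = 1 µM Z-Phe-Ala-diazomethylketone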
GSTO1 inh conf: GSTO1 (human) inhibition, confirmation; 2,400 compounds, 54% hits; recombinant GSTO1, probe fluorescence polarization; inhibition, % at 5.96 µM; shares compounds with GSTO1 counter; AID 2176;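 active means inhibition above the primary screen's cutoff, its mean inhibition plus 3 SD, cut at about 35% in these data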;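 further: loss of polarization as inhibitors block binding of rhodamine sulfonate ester activity probe; 0% = GSTO1 with DMSO and 100% = wells lacking GSTO1 enzyme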
GSTO1 recomb ABPP: blocks recombinant human glutathione S-transferase omega 1 | inhibition, % at 1 µM | 130 compounds, 30% hits | recombinant GSTO1, gel ABPP SE-Rh probe fluorescence | shares compounds with GSTO1 counter;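 active means inhibition of the enzyme GSTO1 above about 75%, limit read from the data; inactive means inhibition below that limit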
An asterisk follows results filed as active; · = no result given. Hits are enriched below; roughly 2.5% of the tested compounds scored in any of these assays.

SMILES | GSTO1 counter | PAD4 inh | TDP2 inh | PRMT1 inh | Fh CTSL1 inh | GSTO1 inh conf | others
CC1CC(C)(C)Nc2ccc(OC(=O)c3ccco3)cc21 (stereo unspecified) | 43* | 0 | 0 | -4 | -16 | 5
CCOC(=O)C1=C(C)N(c2ccc(OC)cc2)C(=O)/C1=C\c1ccc(O)c(OCC)c1 | 57* | -3 | -5 | 32* | -2 | 9
Cc1[nH]c2ccccc2c1C(=O)COC(=O)c1ccc([N+](=O)[O-])s1 | 52* | -13 | 16 | -10 | -4 | 20
O=C(O)c1ccc(N=N/C(=N\Nc2ccc(C(=O)O)cc2)c2ccccc2)cc1 | 39* | 1 | -9 | 0 | 3 | 67*
Cc1ccccc1SCC(=O)Nc1ccc(N2CCOCC2)cc1 | -2 | -2 | -2 | 2 | 2 | ·
O=C(Nc1ccc(Cl)cn1)c1ccc(COc2ccccc2Br)o1 | 63* | 1 | 1 | -3 | 4 | 3
COc1cc(NCCCCCCCN)c2ncccc2c1 | 46* | 27* | · | · | 2 | 60*
CCN(CC)C(=O)c1cc([N+](=O)[O-])cc2c1-c1ccc([N+](=O)[O-])cc1C2=C(C#N)C#N | 38* | -3 | 0 | 3 | 3 | 25
O=C1/C(=C\c2ccc(O)c(O)c2)N=C2CCCCCN12 | 44* | 2 | -20 | 0 | 5 | 6
O=S1(=O)CCO[C@H]2Cc3ccccc3[C@H]2N1Cc1ccc(Cl)cc1 | 38* | 0 | 1 | -1 | -1 | 6
COCc1cc(=O)n2[nH]c(C)cc2n1 | 3 | 1 | -2 | 5 | -5 | ·
Brc1ccc2nc(-c3ccccc3)c(Cc3ccsc3)n2c1 | · | · | -5 | 7 | · | ·
Cc1nn(Cc2ccccc2)c2c1C(c1ccc(Cl)cc1)C(C#N)=C(N)O2 (stereo unspecified) | 19 | -3 | 10 | 3 | 2 | ·
O=C(NC1CCCCN(Cc2cccc(C(F)(F)F)c2)C1=O)c1cccc(C(F)(F)F)c1 (stereo unspecified) | · | · | 4 | 4 | · | ·
Nc1c2c(nc3ccccc13)CCCC2 | -2 | -6 | 2 | -3 | 6 | ·
Nc1c(C(=O)NCc2ccc3c(c2)OCO3)c2nc3ccccc3nc2n1CCCN1CCOCC1 | 50* | -15 | -5 | 2 | 2 | -4
COc1ccc([C@H]2OC(=O)C[C@H]2C(=O)N2CCCCC2)cc1OC | · | · | -3 | 7 | · | ·
CC1(O)C(=O)C=C2C=C(c3ccsc3)OC=C2C1=O (stereo unspecified) | 46* | 1 | · | · | 1 | 25
O=C(OCC(=O)N1CCCCC1)c1cc(NS(=O)(=O)c2ccc(Cl)c([N+](=O)[O-])c2)ccc1O | 51* | -6 | 1 | 1 | 5 | 56*
O=C(CCl)N=c1sccn1Cc1ccc(Cl)cc1Cl | 76* | 1 | 4 | -2 | 13 | 91*
O=C(OCC#CCSc1nnc(-c2cccc3ccccc23)o1)c1csc2ccccc12 | · | · | 10 | 1 | · | ·
O=C(NC1CCCCN(Cc2cccc(F)c2)C1=O)c1cccc(C(F)(F)F)c1 (stereo unspecified) | · | · | -1 | -4 | · | ·
O=C(CSc1nnc(-c2ccco2)o1)c1ccc(F)c(F)c1 | 38* | -2 | -10 | 5 | 3 | 31
CC1=C(CC(=O)c2ccc(Cl)cc2)C(=O)c2ccccc2C1=O | 45* | -9 | 15 | 5 | 0 | 14
CC(=NNC(=S)N1CCN(C2CCCCCC2)CC1)c1ccccn1 | · | · | -1 | 1 | · | ·
SMILES | GSTO1 counter | PAD4 inh | TDP2 inh | PRMT1 inh | Fh CTSL1 inh | GSTO1 inh conf | others
CCOC(=O)c1c(NC(=O)C2CCCCC2C(=O)O)sc2c1CCCCC2 (stereo unspecified) | 54* | 1 | 10 | 2 | 3 | 47*
O=[N+]([O-])c1ccc(O)c(C=Nc2ccc3oc(Cc4ccc(Cl)cc4)nc3c2)c1 | 41* | -9 | · | · | 2 | -1
O=C(Nc1ccccc1F)c1ccc([N+](=O)[O-])s1 | 44* | 1 | 2 | 0 | -4 | 12
CC1=C(C#N)C(=O)N(C2CCS(=O)(=O)C2)C(=O)/C1=C\c1ccco1 (stereo unspecified) | 87* | 9 | · | · | 5 | 73*
CCCCCCn1cc(CN2CC=CS2(=O)=O)nn1 | · | · | -2 | -1 | · | ·
COC(=O)[C@]12C[C@H](CC(=O)N3CCC(c4ccccc4)CC3)C(=O)N(Cc3cccc4ccccc34)C1=C[C@H](C(C)C)O[C@@H]2C1CC1 | · | · | -2 | 0 | · | ·
COC(=O)[C@]12C[C@H](CC(=O)N3CCC(c4ccccc4)CC3)C(=O)N(Cc3cccc4ccccc34)C1=C[C@H](COCc1ccccc1)O[C@@H]2C | · | · | -4 | 1 | · | ·
Nc1c(C(=O)NCc2ccco2)c2nc3ccccc3nc2n1CCc1ccc(F)cc1 | 75* | 37* | 1 | 6 | 4 | 58*
CCOc1ccccc1NC(=O)Nc1ccc2c(c1)OCO2 | 2 | 8 | -5 | -5 | 2 | ·
COC(=O)[C@]12C[C@H](CC(=O)N3CCN(C(=O)C4CC4)CC3)C(=O)N(Cc3cccc4ccccc34)C1=C[C@H](C(C)C)O[C@@H]2C1CC1 | · | · | -6 | 1 | · | ·
CC(=O)N1CCc2cc(S(=O)(=O)NC3CCN(C(=O)OCc4ccccc4)CC3)ccc21 | · | · | 4 | -2 | · | ·
CN(C)c1ccc(N=Nc2ccc(S(N)(=O)=O)cc2)cc1 | -4 | 1 | -25 | -3 | 2 | ·
CN(C(=O)[C@@H](C1CC1)[C@@H](O)c1ccc2ccccc2c1)c1ccccc1 | · | · | -4 | -5 | · | ·
CCOC(=O)C1=C(N)Oc2cc(C)[nH]c(=O)c2C1c1ccncc1 (stereo unspecified) | -2 | 3 | 13 | -6 | -1 | ·
CC(N=Cc1cccc(O)c1O)c1ccccc1 (stereo unspecified) | 77* | 7 | · | · | -3 | 54*
CCCCC(=O)NC(=S)NNS(=O)(=O)c1ccccc1 | 1 | -1 | · | · | 2 | ·
Cc1cc(C)c(Nc2cc(S(=O)(=O)O)c(N)c3c2C(=O)c2ccccc2C3=O)c(C)c1 | 80* | 9 | -6 | 15 | 4 | 88*
CC(=O)c1cc(-c2cc3ccccc3o2)c(=O)n2c1CCC2 | · | · | 9 | 0 | · | ·
O=C1/C(=N\S(=O)(=O)c2cccs2)C([n+]2cccc(Cc3ccccc3)c2)=C([O-])c2ccccc21 | 87* | 5 | · | · | 11 | 83*
O=C(CNC(=O)c1cccs1)N=Nc1c(O)[nH]c2ccc([N+](=O)[O-])cc12 | 39* | -7 | 8 | 0 | 3 | 25
S=C(Nc1ccc(I)cc1)OC1CCC12CCC(c1ccccc1)CC2 (stereo unspecified) | · | · | 3 | 4 | · | ·
CCCCNC(=O)NC1(C(F)(F)F)Oc2ccccc2O1 | 55* | -4 | 5 | 0 | 10 | 4
CCS(=O)(=O)N1CCc2nc(-c3ccccc3)sc2C1 | -4 | 7 | 3 | -2 | 0 | ·
Cc1cc(C(=O)NNC(=S)NC(=O)/C=C/c2ccccc2Cl)n[nH]1 | 58* | 0 | -12 | 6 | -2 | 10
COC(CNC(=O)[C@H](Cc1c[nH]c2ccccc12)NC1(C(=O)NC(c2ccccc2)c2ccccc2)CCCCC1)OC | · | · | -4 | -3 | · | ·
Cc1nn(-c2ccccc2)c(Cl)c1CN(C(=O)CCl)c1ccc(Cl)cc1 | 82* | 14 | -7 | -1 | 2 | 93* | GSTO1 recomb ABPP=88*
